MEKK2 WT-MEK5 – modulators of MEK5 binding to wildtype MEKK2, primary screen, biochemical, multiplex bead flow cytometry, Alexa488-MEK5; binding response (% of control), % at 10 µM; Alexa488-MEK5 binding to MEKK2 WT; actives lie on both sides; 290,000 compounds, 1.1% hits; Mitogen-activated protein kinase kinase kinase 2 (Homo sapiens), Q9Y2U5; in the data active = binding response below about 67% or above about 130%
HCV NS3 hel inh – inhibitors of HCV NS3 helicase, primary screen, biochemical, Cy5 molecular beacon fluorescence; 290,000 compounds, 0.56% hits; AID 1800, 2009; inhibition, % at 10.9 µM; NS3 helicase DNA unwinding; Hepatitis C virus NS3 helicase;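 active = inhibition above the mean of all tested compounds plus 3 SD, set per campaign, cut at about 35% in these data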
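Test system: hepatitis C virus NS3 helicase domain fragment enzyme. Also added: annealed dual-labelled DNA beacon duplex, ATP-started. Timing: 60 min unwinding reaction at 25 °C after ATP addition. Technique: Cy5 fluorescence. Measure: % inhibition of unwinding.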
DNA FID counter-1 – compounds displacing fluorescent DNA intercalator, primary screen, artefact control for HCV NS3 helicase inhibitor project, biochemical, FID fluorescence | DNA fluorescent intercalator displacement | 290,000 compounds, 0.17% hits | inhibition, % at 7.9 µM;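 also: higher means more ethidium bromide displaced from hairpin DNA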
MEKK2 mut-MEK5 – MEK5 binding signal on mutant MEKK2 PB1, primary screen, biochemical, multiplex bead flow cytometry, Alexa488-MEK5. AID 1530, 2009. percent response, % at 10 µM. Alexa488-MEK5 binding to MEKK2 mutant. 290,000 compounds, 0.35% hits; in the data active = percent response above about 24%, passing the limit was not always enough
MEKK3 PB1 HTS – modulators of MEKK3-MEK5 PB1 binding, primary screen, biochemical, wildtype MEKK3, multiplex bead flow cytometry, Alexa488-MEK5. bead-based flow cytometry, Alexa488-MEK5 binding to MEKK3; actives lie on both sides; 0 = blocked by unlabeled MEK5, 100 = vehicle. binding response (% of control), % at 10 µM. 290,000 compounds, 1.4% hits. AID 1529, 2009;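 active = binding response more than 3 SD above or below the average of its plate-row segment, actives on both sides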;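 also: Alexa488 bead fluorescence after subtracting the streptavidin-only scavenger bead signal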
Target sequence (Q99759 whole entry, looked up): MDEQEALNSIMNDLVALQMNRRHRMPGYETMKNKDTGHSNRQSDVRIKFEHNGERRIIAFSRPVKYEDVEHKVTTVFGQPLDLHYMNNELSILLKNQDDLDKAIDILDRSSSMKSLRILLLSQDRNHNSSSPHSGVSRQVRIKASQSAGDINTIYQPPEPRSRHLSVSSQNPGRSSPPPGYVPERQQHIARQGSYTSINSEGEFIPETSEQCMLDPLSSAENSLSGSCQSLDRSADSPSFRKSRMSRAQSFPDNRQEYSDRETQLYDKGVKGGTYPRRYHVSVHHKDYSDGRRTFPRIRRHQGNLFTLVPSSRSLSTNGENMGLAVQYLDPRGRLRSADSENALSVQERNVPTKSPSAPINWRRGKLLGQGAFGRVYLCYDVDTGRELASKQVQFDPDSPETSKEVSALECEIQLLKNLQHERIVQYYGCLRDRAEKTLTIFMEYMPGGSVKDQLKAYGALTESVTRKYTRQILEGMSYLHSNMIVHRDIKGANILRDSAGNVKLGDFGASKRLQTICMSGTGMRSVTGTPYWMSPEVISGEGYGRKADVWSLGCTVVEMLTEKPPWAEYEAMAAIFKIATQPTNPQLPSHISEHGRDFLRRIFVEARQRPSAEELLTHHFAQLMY
T cruzi repl – inhibitors of intracellular T. cruzi growth, primary screen, luminescence, NIH3T3 host cells; T. cruzi beta-gal in NIH3T3, 90 h; inhibition, % (concentration not given with the values); AID 1885, 2009; 300,000 compounds, 1.4% hits;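 active = mean inhibition across valid replicates above about 55%, limit read from the data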;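 also: signal also drops with host cell toxicity which is not excluded here; higher percent means less beta-gal luminescence so fewer parasites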
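System: NIH/3T3 fibroblasts plus reporter T. cruzi. Medium: DMEM plus 2% FBS. Probe or stimulus: 5000 reporter trypomastigotes per well. Compound: single 50 nL compound addition per well in DMSO. Incubation: co-culture of at least 90 h after 3 h attachment. Detection: GalScreen β-gal luminescence, detergent lysis, 60 min. Evaluation: parasite load inhibition, %.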
NS3 helicase cf – HCV NS3 helicase inhibitors, retest, confirmation, biochemical, Cy5 molecular beacon fluorescence, triplicate | AID 1943, 2009 | 1,600 compounds, 31% hits | NS3 helicase DNA unwinding | shares compounds with HCV NS3 hel inh | inhibition, % at 10.9 µM;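 active = inhibition above the mean of all tested compounds plus 3 SD, cutoff set per campaign, cut at about 36% in these data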
DNA FID counter-2 – compounds displacing fluorescent DNA intercalator, artefact control for HCV NS3 helicase inhibitor project, biochemical, FID fluorescence, triplicate | shares compounds with HCV NS3 hel inh | DNA fluorescent intercalator displacement | inhibition, % at 7.9 µM | 1,600 compounds, 4% hits | AID 1945, 2009;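 also: higher means more displacement of ethidium bromide from the DNA hairpin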
DNA FID DR – compounds displacing fluorescent intercalator from DNA, dose response, counter-screen for HCV NS3 helicase inhibitor project, biochemical, fluorescence. shares compounds with HCV NS3 hel inh. AID 2172, 2009. IC50, µM. fluorescent intercalator displacement from DNA. 120 tested, under 10 active; call rule not given here
Each line names hits and unclear results; the compound was inactive in the other large screens (follow-up assays come after a bar, where shown). Rows were chosen to be rich in hits. Some 4.1% of all compounds tested hit in one or more screens of this group. Rule as the data show it, unless noted: active = inhibition above about 37%; inactive = the rest.

O=C(O)c1cc(-c2ccco2)nn1-c1cccc(Cl)c1	HCV NS3 hel inh 47.5 | NS3 helicase cf inactive | DNA FID counter-2 inactive
CCc1cc(C(=O)NC2CCCN(Cc3ccccc3F)C2)n(C)n1 (stereo not drawn)	none
Cc1cc(-n2c(C)cc(C(=O)CSc3ccc4c(c3)OCCO4)c2C)no1	HCV NS3 hel inh 37 | NS3 helicase cf inactive | DNA FID counter-2 inactive
CCCN1CCN(CCCNC(=O)Cn2cc3c(n2)CCCC3)CC1	none
C=CCN1C(=O)/C(=C2/Sc3ccccc3N2CC)SC1=S	none
COC(=O)c1ccc(OC(C)C(=O)c2ccc(C)cc2)cc1 (stereo not drawn)	HCV NS3 hel inh 37.1 | NS3 helicase cf inactive | DNA FID counter-2 inactive
O=C(O)Cc1sc(N/N=C\c2ccncc2)nc1-c1ccccc1	HCV NS3 hel inh 55 | NS3 helicase cf inactive | DNA FID counter-2 inactive
COc1ccc(/C=C2\Sc3ccc(C(=O)NC4CC4)cc3N(C)C2=O)cc1OC	none
CCOC(=O)c1cnc2ccc(OCC)cc2c1N(C)Cc1ccccc1	none
O=c1cc(CSc2ccc(Cl)cc2)[nH]c2[nH]n(-c3ccccc3)c(=O)c12	HCV NS3 hel inh 40 | NS3 helicase cf 53 | DNA FID counter-2 inactive | DNA FID DR inactive
O=C(/C=C/c1ccc(-c2ccccc2)o1)c1ccccc1	HCV NS3 hel inh 47 | NS3 helicase cf inactive | DNA FID counter-2 inactive
O=C(CSc1nnc(-c2ccco2)c(-c2ccco2)n1)c1ccccc1	HCV NS3 hel inh 41 | NS3 helicase cf 91 | DNA FID counter-2 45
Cc1nc(Cl)c(C(=O)NC(C)(C)C)c(C)c1Cl	none
Oc1ccccc1Nc1nc(NCc2ccco2)c2ccccc2n1	none
NNC(=O)c1csc(-c2ncc(C(F)(F)F)cc2Cl)n1	none
CCOC(=O)c1cnc2c(C)cc(C)cc2c1NCCCN1CCOCC1	HCV NS3 hel inh 41, DNA FID counter-1 71 | NS3 helicase cf inactive | DNA FID counter-2 77
CC(C)CC(=O)Nc1nnc(S(=O)(=O)N(C)Cc2ccco2)s1	HCV NS3 hel inh 55 | NS3 helicase cf inactive | DNA FID counter-2 inactive
Cn1cccc1CC(=O)NNC(=S)Nc1ccccc1Cl	HCV NS3 hel inh 45.6 | NS3 helicase cf inactive | DNA FID counter-2 inactive
CN1CCN(S(=O)(=O)c2ccc(NC(=O)COc3ccccc3)cc2)CC1	none
Cc1ccc(-n2nc(-c3ccco3)cc2C(=O)O)c(C)c1	HCV NS3 hel inh 46.9 | NS3 helicase cf inactive | DNA FID counter-2 inactive
COc1ccc(CCNC(=O)C2CCC(C(C)(C)C)CC2)cc1OC (stereo not drawn)	none
CC(NC(=O)/C=C/c1ccco1)c1nc2ccccc2n1Cc1cccc(Cl)c1 (stereo not drawn)	HCV NS3 hel inh 36 | NS3 helicase cf inactive | DNA FID counter-2 inactive
CC1CCN(CC(=O)Nc2ccc(S(=O)(=O)N3C(C)CCCC3C)cc2)CC1 (stereo not drawn)	none
CC(/C=C1\SC(=S)N(NC(=O)c2ccncc2)C1=O)=C\c1ccccc1	HCV NS3 hel inh 78 | NS3 helicase cf inactive | DNA FID counter-2 inactive
Cc1nc(CS(=O)(=O)c2ccc(Cl)cc2)cc(Sc2ccc(Cl)cc2)n1	none (no result: T cruzi repl)
Cc1cc(C)nc(NC(=NCCc2c[nH]c3ccccc23)NC(=O)Nc2ccccc2)n1	none
CC(=O)N[C@@H](C)C(=O)N1CCN(S(=O)(=O)c2ccc(Cl)cc2)CC1	none
ClCc1csc(N/N=C/c2cccs2)n1	HCV NS3 hel inh 43 | NS3 helicase cf inactive | DNA FID counter-2 inactive
CCOC(=O)/C=c1\s/c(=C(\C#N)C(=O)OCC)n(-c2ccccc2)c1=O	HCV NS3 hel inh 57 | NS3 helicase cf inactive | DNA FID counter-2 inactive
Nc1ccc(O)cc1C(=O)OCC(=O)c1ccc(C2CCCCC2)cc1	HCV NS3 hel inh 59 | NS3 helicase cf inactive | DNA FID counter-2 inactive
Nn1c(Cc2cccc3ccccc23)nnc1SCc1c(Cl)cccc1Cl	HCV NS3 hel inh 61 | NS3 helicase cf inactive | DNA FID counter-2 inactive
CC(/C=C1\SC(=S)N(NS(=O)(=O)c2ccc(C)cc2)C1=O)=C\c1ccccc1	HCV NS3 hel inh 43 | NS3 helicase cf 86 | DNA FID counter-2 inactive
CN(C)c1ccc(P(=O)(Nc2ccccc2)N2CCOCC2)c(NC(=O)c2cccs2)c1 (stereo not drawn)	none
CC(C)Cn1c(SCC(=O)c2ccc(Cl)s2)nnc1-c1ccco1	HCV NS3 hel inh 39 | NS3 helicase cf inactive | DNA FID counter-2 inactive
CCCC(C(=O)Nc1ccc2c(C)cc(=O)oc2c1)c1ccccc1 (stereo not drawn)	none
Cn1cccc1CC(=O)NNC(=S)Nc1ccc(Cl)cc1	HCV NS3 hel inh 36.4 | NS3 helicase cf inactive | DNA FID counter-2 inactive
Cc1cc(NC(=O)CN2C(=O)NC(C)(c3ccccc3)C2=O)no1 (stereo not drawn)	none
C=CCOC(=O)c1[nH]c2c(c1C)C(=O)CC(c1ccco1)C2 (stereo not drawn)	HCV NS3 hel inh 39 | NS3 helicase cf inactive | DNA FID counter-2 inactive
Cc1ccc(C)n1Cc1ccc(C(=O)O)cc1	HCV NS3 hel inh 37.8 (no result: T cruzi repl) | NS3 helicase cf 79.8 | DNA FID counter-2 inactive
O=C(NC1CCCCC1)C(=S)N1CCCC1	none
CCOC(=O)c1c(NC(=O)C2C3CCC(O3)C2C(=O)O)sc(C)c1-c1ccc(F)cc1 (stereo not drawn)	HCV NS3 hel inh 55 | NS3 helicase cf 61 | DNA FID counter-2 inactive
CC(C)(C)c1ccc(C(=O)NCc2ccccc2)cc1	none
CC1=NN(c2ccccc2)C(=O)/C1=C/C=C/C=C/N(C)C	HCV NS3 hel inh 38.7 | NS3 helicase cf inactive | DNA FID counter-2 inactive

Source: PubChem
